The sample as a whole holds a higher share of hits than the screen did.
PGC1a Ac signal: compounds raising PGC1a acetylation signal, primary screen, PGC1a modulator project, cell-based, U2OS, AlphaScreen, signal-increasing mode; activation, % at 15.6 µM; 350,000 tested, 0.21% active; overnight;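 active means every replicate reaching activation of at least 50%, whatever the mean replicate activation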;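 further: hits raise the AlphaScreen acetylation signal above neutral controls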
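detection = AlphaScreen lysate read | assay system = U2OS cells expressing flag-PGC1a plus GCN5 | input = 7000 cells/well | dosing = one concentration | times = compound overnight at 37 °C, each detection step 1 h RT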
* marks the source's active call; other numbers are inactive results.

SMILES | PGC1a Ac signal
Cn1ccc2cc(OCc3ccccc3)ccc21 | 54*
O=C(NCc1ccc2c(c1)OCO2)c1ccc(NC(=O)C2CCCO2)cc1 (stereo not given) | 66*
COc1ccccc1C#Cc1ccc2c(c1)O[C@@H](CN(C)Cc1cccnc1)[C@H](C)CN([C@H](C)CO)S2(=O)=O | -43
CCOC(=O)c1c(NC(=O)c2ccoc2C)sc2c1CCC2 | -57
COC(=O)c1ccc2c(c1)C(C)(C)C(/C=C/c1ccccc1O)=[N+]2C | 52*
C[C@H](CO)N1C[C@H](C)[C@H](CN(C)Cc2ccc(C(=O)Nc3ccccc3N)cc2)Oc2c(NC(=O)c3ccncc3)cccc2C1=O | -52
Cc1ccc(S(=O)(=O)N2CCCCC2C(=O)O)cc1 (stereo not given) | -41
COc1ccc2c(c1)c1nc3ccccc3nc1n2CC(=O)OC(C)C | -46
COc1ccccc1-c1ccc(C2[C@@H]3CN(Cc4cccc(F)c4)C[C@H]2N3)cc1 (stereo not given in full) | 72*
CSc1ncccc1C(=O)N1CCN(C(=O)c2ccccc2)CC1 | -44
CCOC(=O)c1ccc(N2C(=O)C=CC2=O)cc1 | -46
N#Cc1cc2c(=O)n3ccccc3nc2n(Cc2cccnc2)c1=O | -49
Cc1ccc(C(=O)N2CCN(c3ccc(NC(=S)NC(=O)c4cccs4)cc3)CC2)cc1 | 53*
COc1cc(CN2C[C@@H]3N[C@H](C2)C3c2ccc(-c3cccc(OC)c3)cc2)cc(OC)c1 (stereo not given in full) | 69*
CC(=O)c1ccc(NC(=O)c2ccc([N+](=O)[O-])o2)cc1 | 101*
CSc1n[nH]c(NC(=O)c2c(-c3c(Cl)cccc3Cl)noc2C)n1 | -65
CCC(C)C(NC(=O)C1CCC(C)CC1)C(=O)NCc1cccnc1 (stereo not given) | 55*
C/C(CC(=O)Nc1ccccc1Br)=N\NC(=O)C(=O)N1CCCC1 | -44
O=C(Nc1ccc(C(F)(F)F)cc1)N1C[C@@H]2N[C@H](C1)C2c1ccc(-c2ccccc2)cc1 (stereo not given in full) | -43
COc1ccc(-c2cc(C(F)(F)F)nc(S(C)(=O)=O)n2)cc1 | 66*
CO[C@H]1CN(C)C(=O)c2cc(NC(=O)c3ccccc3F)ccc2OC[C@@H](C)N(C(C)=O)C[C@@H]1C | -130
CN1C2C=C3C(C#N)=C(N)C(C#N)(C#N)C(c4ccc(Br)cc4)C3C1CC2 (stereo not given) | -42
C[C@@H]1CN([C@@H](C)CO)C(=O)c2cc(C#CCN(C)C)cnc2O[C@@H]1CN(C)S(=O)(=O)c1cn(C)cn1 | -68
O=C(Nc1ccc(F)cc1)N[C@H]1C=C[C@H](CC(=O)N2CCCCC2)O[C@H]1CO | -43
Cc1ccccc1OCC(=O)OCC(=O)NCc1ccc2c(c1)OCO2 | 68*
SMILES | PGC1a Ac signal
Oc1ccc(C=Nc2ccc(N3CCOCC3)cc2)c(O)c1 | -64
CCOC(=O)C1CCN(Cc2ccc(O)c3ncccc23)CC1 | 61*
CCN1/C(=C/C(C)=C/c2sc3ccccc3[n+]2CC)Sc2ccccc21 | 98*
CC/C(CC(C)(C)c1ccccc1)=N\O | 56*
Cc1nc2ccccc2n2c(O)c(CC(=O)O)cc12 | -41
COc1cc(OC)cc(C(=O)N[C@H](C(=O)OCC(=O)NC(=O)NC(C)(C)C)C(C)C)c1 | -43
CC(=O)c1cccc(NC(=O)Nc2cccnc2)c1 | -50
O=C(C[C@H]1CC[C@@H]2[C@H](COC[C@@H](O)CN2S(=O)(=O)c2ccc(F)cc2)O1)NCCN1CCCCC1 | -47
CCOc1ccc(C(C)=O)cc1CSC(=N)N | -40
Cc1ccc(NC(=O)C2C(c3ccccc3)C2(Cl)Cl)c(C)c1 (stereo not given) | -71
O=C(Nc1cccc(S(=O)(=O)N2CCOCC2)c1)c1ccco1 | 67*
COc1ccc(-c2cnc3c(c2)C(=O)N([C@H](C)CO)C[C@H](C)[C@@H](CN(C)C(=O)C2CCC2)O3)cc1 | -44
C[C@H]1CCCCO[C@H](CN(C)Cc2ccc3c(c2)OCO3)[C@@H](C)CN([C@@H](C)CO)C(=O)c2cc(NC(=O)Nc3ccc(C(F)(F)F)cc3)ccc2O1 | -79
CC1(C)CC(NC(=S)NC(=O)c2cc(Br)ccc2Cl)CC(C)(C)N1 | 226*
OCC1OC(Oc2c(Br)cc(Br)cc2Br)C(O)C(O)C1O (stereo not given) | -63
CCN(CC)c1ccc(NC2=C(Cl)C(=O)c3ccccc3C2=O)cc1 | -68
O=C(C[C@@H]1C[C@@H]2c3cc(NC(=O)Nc4ccccc4F)ccc3O[C@@H]2[C@H](CO)O1)NCc1ccc(Oc2ccccc2)cc1 | -41
O=C(NC(=S)Nc1ccccc1N1CCCC1)c1cccs1 | -51
S=c1[nH]nc(-c2cc(-c3ccccc3)n[nH]2)n1/N=C/C(Br)=C/c1ccccc1 | 241*
CC(=O)c1c(-c2ccccc2)[nH]c2ccccc12 | 61*
O=C(O)c1ccc(N=Nc2c(O)[nH]c3ccccc23)cc1 | -49
CN(C)CCOc1ccc(/C(=C(/CCCl)c2ccccc2)c2ccccc2)cc1 | 109*
